Assay results as given in PubChem BioAssay.
Calls of active or inactive are those of the source.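 Rule for the calls, unless noted: active = a full or partial loss of lipid-probe fluorescence in the fish gall bladder, intestine or both, judged by eye; inactive = no fluorescence loss, or compound toxic to the fish.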

Experiment: inhibitors of larval lipid processing in zebrafish, primary screen, whole organism, PED6 fluorescence, gall bladder and intestine (AID 686);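 note: larvae 5 to 7 days old with five fish per well; signal comes from phospholipase A2 cleavage of quenched PED6 carried via bile; overnight exposure to compound and PED6 before scoring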
Conditions: Zebrafish larvae PED6 lipid processing, fluorescence scoring
Outline: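 system = live zebrafish larvae aged 5-7 days, whole organism | probe or stimulus = ingested quenched lipid PED6 at 100 nM | doses = 20 µM single dose | timing = overnight exposure | detection = fluorescence microscopy with visual scoring of gall bladder and intestine | read-out = visual per-well fluorescence inhibition score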

SMILES	outcome
Nc1ncc(P(=S)(N2CCOCC2)N2CCOCC2)s1	inactive
CCCCc1nc(N2CCNCC2)c(C#N)c2c1CSC(C)(C)C2	inactive
COc1ccc(C(=O)CC2C(=O)N(C)C(=O)N(C)C2=O)cc1	inactive
CCc1nc(N2CCNCC2)c(C#N)c2c1CSC(C)(C)C2	inactive
CCCN(CC#CCO)CCC	inactive
OC1(c2ccc(F)cc2)CCNC1 (stereo unspecified)	inactive
COc1ccccc1-n1c(O)c(C=NCCCn2ccnc2)c(=O)[nH]c1=O	inactive
COc1ccc(C2SCC(=O)Nc3c2c(=O)[nH]n3C2CCCCC2)cc1 (stereo unspecified)	inactive
CCCCNC(=O)Nc1ccc(C(O)(C(=O)OCC)C(F)(F)F)cc1 (stereo unspecified)	inactive
CCOC(=O)c1cc(C)n(CCc2cnc[nH]2)c1C	inactive
CC1CN=C(Nc2ccc(N(C)C)cc2)S1 (stereo unspecified)	inactive
NCC1(c2ccc3c(c2)OCCO3)CCCC1	inactive
CCOC(=O)C1=C(C)OC(N)=C(C(=O)OCC)[C@@]12C(=O)N(CC(N)=O)c1ccccc12	inactive
COC(=O)C(O)(c1ccc(NC(=O)c2ccco2)c(OC)c1)C(F)(F)F (stereo unspecified)	inactive
C=CCOC(=O)C1=C(C)OC(N)=C(C#N)[C@@]12C(=O)N(CC(N)=O)c1ccccc12	inactive
C=CCOC(=O)C1=C(C)OC(N)=C(C#N)C12C(=O)N(CN1CCOCC1)c1ccccc12 (stereo unspecified)	inactive
O=C(CN1CCN(CCO)CC1)Nc1ccc(Cl)cc1C(=O)c1ccccc1	inactive

SMILES	outcome
Cc1c(N=Cc2c(O)n(Cc3ccco3)c(=O)[nH]c2=O)c(=O)n(-c2ccccc2)n1C	inactive
CN(C)CCOC(=O)c1cn(Cc2ccccc2)c2ccccc12	inactive
COc1ccc2c(c1OC)C(=O)OC2c1c(O)n(C2CCCCC2)c(=O)[nH]c1=O (stereo unspecified)	inactive
Cn1c(O)c(C=NCCCNC2CCCCC2)c(=O)n(C)c1=O	inactive
COc1ccc(C2SCC(=O)Nc3c2c(=O)[nH]n3C2CCCCCC2)cc1 (stereo unspecified)	inactive
CNC(=O)N(C)c1nnc(C(C)(C)C)s1	inactive
CCCC12CN3CN(C1)CC(CCC)(C3)C2O (stereo unspecified)	inactive
Nc1c(C(=O)NCc2ccco2)c2nc3ccccc3nc2n1CCN1CCCCC1	inactive
OC(c1ccc(F)cc1)C(c1ccccc1)N1CCOCC1 (stereo unspecified)	inactive
COC(=O)C(c1ccccc1)N1CCCCCC1 (stereo unspecified)	inactive
CCn1c(O)c(C(=O)CC2NCCc3ccccc32)c(=O)n(CC)c1=S (stereo unspecified)	inactive
Nc1c(C(=O)NCc2ccco2)c2nc3ccccc3nc2n1Cc1ccc(F)cc1	inactive
CCCCNC(=O)Nc1ccc(C(O)(C(=O)OC)C(F)(F)F)cc1 (stereo unspecified)	inactive
CC1(C)NCCN2C(=O)CSC21 (stereo unspecified)	inactive
CC1(c2ccccc2)NCCN2C(=O)CSC21 (stereo unspecified)	inactive
CN1CCc2c(c(N3CCCCC3)nc3n[nH]c(N)c23)C1	inactive

Experiment: inhibitors of Chlamydomonas gravitaxis, primary screen, whole organism, Chlamydomonas reinhardtii, WT vs cilia-less mutant, absorbance, 96-well (AID 463189;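 active = inhibition at or above 50% relative to wild type and mutant plate controls; inactive = inhibition below 50%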;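 note: 0% = wild type cc124 cells in DMSO and 100% = ciliumless bld1 mutant cells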)
Conditions: OD600 absorbance, 2 days, at 10 µM, stronger effect = higher value

SMILES	inhibition
Nc1ncc(P(=S)(N2CCOCC2)N2CCOCC2)s1	11.1% (inactive)
CCCCc1nc(N2CCNCC2)c(C#N)c2c1CSC(C)(C)C2	55.2% (active)
COc1ccc(C(=O)CC2C(=O)N(C)C(=O)N(C)C2=O)cc1	0.215% (inactive)
CCc1nc(N2CCNCC2)c(C#N)c2c1CSC(C)(C)C2	15% (inactive)
CCCN(CC#CCO)CCC	-2.44% (inactive)
OC1(c2ccc(F)cc2)CCNC1 (stereo unspecified)	16.5% (inactive)
COc1ccccc1-n1c(O)c(C=NCCCn2ccnc2)c(=O)[nH]c1=O	5.72% (inactive)
COc1ccc(C2SCC(=O)Nc3c2c(=O)[nH]n3C2CCCCC2)cc1 (stereo unspecified)	6.02% (inactive)
CCCCNC(=O)Nc1ccc(C(O)(C(=O)OCC)C(F)(F)F)cc1 (stereo unspecified)	5.22% (inactive)
CCOC(=O)c1cc(C)n(CCc2cnc[nH]2)c1C	-3.61% (inactive)
CC1CN=C(Nc2ccc(N(C)C)cc2)S1 (stereo unspecified)	9.45% (inactive)
NCC1(c2ccc3c(c2)OCCO3)CCCC1	-6.44% (inactive)
CCOC(=O)C1=C(C)OC(N)=C(C(=O)OCC)[C@@]12C(=O)N(CC(N)=O)c1ccccc12	5.83% (inactive)
COC(=O)C(O)(c1ccc(NC(=O)c2ccco2)c(OC)c1)C(F)(F)F (stereo unspecified)	0.634% (inactive)
C=CCOC(=O)C1=C(C)OC(N)=C(C#N)[C@@]12C(=O)N(CC(N)=O)c1ccccc12	1.7% (inactive)
C=CCOC(=O)C1=C(C)OC(N)=C(C#N)C12C(=O)N(CN1CCOCC1)c1ccccc12 (stereo unspecified)	39.6% (inactive)
O=C(CN1CCN(CCO)CC1)Nc1ccc(Cl)cc1C(=O)c1ccccc1	12% (inactive)

SMILES	inhibition
Cc1c(N=Cc2c(O)n(Cc3ccco3)c(=O)[nH]c2=O)c(=O)n(-c2ccccc2)n1C	11.7% (inactive)
CN(C)CCOC(=O)c1cn(Cc2ccccc2)c2ccccc12	37% (inactive)
COc1ccc2c(c1OC)C(=O)OC2c1c(O)n(C2CCCCC2)c(=O)[nH]c1=O (stereo unspecified)	6.27% (inactive)
Cn1c(O)c(C=NCCCNC2CCCCC2)c(=O)n(C)c1=O	-2.14% (inactive)
COc1ccc(C2SCC(=O)Nc3c2c(=O)[nH]n3C2CCCCCC2)cc1 (stereo unspecified)	29.9% (inactive)
CNC(=O)N(C)c1nnc(C(C)(C)C)s1	119% (active)
CCCC12CN3CN(C1)CC(CCC)(C3)C2O (stereo unspecified)	-2.85% (inactive)
Nc1c(C(=O)NCc2ccco2)c2nc3ccccc3nc2n1CCN1CCCCC1	131% (active)
OC(c1ccc(F)cc1)C(c1ccccc1)N1CCOCC1 (stereo unspecified)	-7.5% (inactive)
COC(=O)C(c1ccccc1)N1CCCCCC1 (stereo unspecified)	-6.36% (inactive)
CCn1c(O)c(C(=O)CC2NCCc3ccccc32)c(=O)n(CC)c1=S (stereo unspecified)	-9.64% (inactive)
Nc1c(C(=O)NCc2ccco2)c2nc3ccccc3nc2n1Cc1ccc(F)cc1	34.8% (inactive)
CCCCNC(=O)Nc1ccc(C(O)(C(=O)OC)C(F)(F)F)cc1 (stereo unspecified)	8.19% (inactive)
CC1(C)NCCN2C(=O)CSC21 (stereo unspecified)	9.56% (inactive)
CC1(c2ccccc2)NCCN2C(=O)CSC21 (stereo unspecified)	8.43% (inactive)
CN1CCc2c(c(N3CCCCC3)nc3n[nH]c(N)c23)C1	-3.54% (inactive)
